Test system: Plasmodium falciparum
Experiment: Antiplasmodial activity against chloroquine-resistant Plasmodium falciparum W2 infected in human erythrocytes after 48 hrs by FACS analysis
Assay type: functional, organism-based
Conditions: W2, 48 h
How it was run: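 Ring-stage W2-infected human RBCs at ~1% parasitemia, sorbitol (5%) synchronized; 48 h at 37 °C with compounds in RPMI-1640, 25 mM HEPES pH 7.4, 10% heat-inactivated human serum (or 0.5% Albumax/2% human serum), 100 hypoxanthine, 3% O2/5% CO2/91% N2. Cells fixed in 2% HCHO, stained with 1 nM YOYO-1 (NH4Cl/Triton X-100), flow cytometry at ex 488/em 520 nm; IC50 by curve fitting.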

## Cc1ccccc1OCCSc1nnc(-c2c[nH]c3ccccc23)n1C
  IC50: 6.69 µM

## Cn1c(SCc2nc(-c3cccs3)no2)nnc1-c1c[nH]c2ccccc12
  IC50: 29.5 µM

## COc1ccc(SCCc2ccc(C)nc2)cc1
  IC50: > 50 µM

## O=C(NCc1ccoc1)C1CCC(Cn2c(=S)[nH]c3ccccc3c2=O)CC1 (stereo not drawn)
  IC50: > 50 µM

## O=C(CSc1nnc(-c2c[nH]c3ccccc23)o1)c1ccc2c(c1)OCCO2
  IC50: > 50 µM

## NC(=O)C(CC(=O)c1csc(C2CCCNC2)n1)Cc1c[nH]c2ccccc12 (stereo not drawn)
  IC50: > 50 µM

## CCCNc1nnc(SCc2cscn2)s1
  IC50: > 50 µM

## COc1ccc2[nH]c3nc(SCC(=O)Nc4nc(C(C)(C)C)cs4)nnc3c2c1
  IC50: 27.1 µM

## c1ccn2cc(CSc3nnc(C4CC4)o3)nc2c1
  IC50: > 50 µM

## CCn1c(SCc2nc(-c3cccs3)no2)nnc1-c1c[nH]c2ccccc12
  IC50: 28.5 µM

## c1cnc(SCCOc2ccc3c(c2)CCC3)nc1
  IC50: > 50 µM

## CSCCC(N)c1nc(C(=O)CC(Cc2c[nH]c3ccccc23)C(N)=O)cs1 (stereo not drawn)
  IC50: > 50 µM

## O=C(NCc1cccnc1)C1CCC(Cn2c(=S)[nH]c3ccccc3c2=O)CC1 (stereo not drawn)
  IC50: 1.97 µM

## Cc1ccc(C)n1CCSc1nc(N)cc(N)n1
  IC50: > 50 µM

## COc1ccc(NC(=O)CCCn2c(=S)[nH]c3ccccc3c2=O)cc1OC
  IC50: > 50 µM

## Cc1nc2ccccc2nc1CSCc1ccco1
  IC50: > 50 µM

## COc1ccc(-c2noc(CSc3nnc(-c4c[nH]c5ccccc45)n3C)n2)cc1OC
  IC50: 12.1 µM

## Cc1ccc(NC(=O)CSc2nc(O)cc(NS(=O)(=O)c3ccccc3)n2)cc1
  IC50: > 50 µM

## Cc1ccc(CNC(=O)CCn2c(=S)[nH]c3cc4c(cc3c2=O)OCO4)o1
  IC50: > 50 µM

## Cn1c(SCc2nc(-c3ccc(Cl)cc3)no2)nnc1-c1c[nH]c2ccccc12
  IC50: > 50 µM

## O=C(Cc1ccc2c(c1)CCC2)NCCc1ccco1
  IC50: > 50 µM

## CCSc1nnc(NC(=O)CS(=O)(=O)c2c[nH]c3ccccc23)s1
  IC50: > 50 µM

## Cc1ccc2[nH]c3nc(SCC(=O)Nc4sc5c(c4C#N)CCCC5)nnc3c2c1
  IC50: > 50 µM

From ChEMBL document CHEMBL1914285, “Identification of new antimalarial leads by use of virtual screening against cytochrome bc₁” (Bioorg Med Chem, 2011)
